{
  "source": "paper PMC5109833",
  "about": "(Journal of medicinal chemistry, 2015)",
  "key": {"[1]": {"target": "T1, STAT6 (SH2 domain) (Homo sapiens, UniProt P42226)", "T1 sequence (P42226 517-632 limits assumed)": "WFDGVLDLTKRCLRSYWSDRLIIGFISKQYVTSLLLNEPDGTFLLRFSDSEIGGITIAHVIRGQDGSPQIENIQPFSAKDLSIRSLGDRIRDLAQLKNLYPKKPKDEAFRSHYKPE", "assay": "Fluorescence polarization assay of affinity for STAT6", "assay_type": "binding"}, "[2]": {"tested_on": "pSTAT6 (Tyr641) in Beas-2B cells", "conditions": "IL-4 and IL-13 stimulated; cited from earlier work"}, "[3]": {"tested_on": "CCL26 (eotaxin-3) mRNA in Beas-2B cells", "assay": "Inhibition of IL-13 stimulated CCL26", "assay_type": "cell-based, human", "conditions": "IL-13, 100 nM", "outline": "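Beas-2B cells plated at 4 × 10^5 cells/well and held overnight in complete medium, then serum-starved 2 h. Pretreated with test compound 2 h, then stimulated with IL-13 overnight in serum-free medium. RNA extracted with Trizol and reverse transcribed. CCL26 quantified relative to β-actin by TaqMan real-time PCR.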"}, "[4]": {"tested_on": "pSTAT6 in CD4+ T lymphocytes", "assay_type": "cell-based", "conditions": "primary mouse CD4+ T lymphocytes, Figure S2", "outline": "(§1)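 CD4+ T cells magnetically sorted from C57BL/6J mice. Activated on plate-bound anti-CD3 and/or anti-CD28 with IL-2 or IL-4 for 15 min. Lysed in kinase lysis buffer with protease inhibitors, 10 mM NaF and 1 mM Na3VO4. Protein equalised by Bradford, then immunoblotted for phospho-STAT5 Tyr694/STAT5 or phospho-STAT6 Tyr641/STAT6.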"}, "[5]": {"tested_on": "Beas-2B cells", "assay": "Beas-2B cell viability/proliferation, MTS assay, 72 h", "assay_type": "cell-based, human", "conditions": "72 h exposure", "outline": "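Beas-2B cells seeded at 2000 cells/well. Test compound made as 10 mM DMSO stock, serially diluted in DMSO, and equal amounts of each dilution added. Incubation at 37 °C for 72 h. Medium then replaced with 1:5 MTS/PBS for a further 1 h. Viable cells estimated from optical density at 490 nm.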"}, "[6]": {"tested_on": "pSTAT6 (Tyr641) in Beas-2B cells", "assay": "Inhibition of STAT6 Tyr641 phosphorylation in intact Beas-2B cells", "assay_type": "cell-based, human", "conditions": "for pSTAT6 inhibition potency (in words): IL-4, Figure 4B", "outline": "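Beas-2B cells seeded at 3.0 × 10^5 cells/well the day before. Prodrug added from DMSO stocks (5–10 μM stock) for 2 h, then IL-4 2 ng/mL for 1 h. Cells washed in cold PBS, lysed with PMSF, and protein measured by Lowry. 15–30 µg run on 10% SDS-PAGE and probed for pSTAT6 Tyr641 with ECL detection, then stripped and reprobed for total STAT6. Bands quantified densitometrically.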"}, "[7]": {"tested_on": "pSTAT5 in CD4+ T lymphocytes", "assay_type": "cell-based", "conditions": "primary mouse CD4+ T lymphocytes", "outline": "as §1"}, "[8]": {"tested_on": "pAkt in MDA-MB-468 cells", "assay": "Inhibition of EGF-stimulated pAkt in MDA-MB-468 cells", "assay_type": "cell-based, human", "conditions": "serum starved MDA-MB-468, EGF"}},
  "note": "Where two headings read alike, the source gives them in different places. Peptide text beside a SMILES is read from it.",
  "data": [
    {"smiles": "CC(C)(C)[C@H](NC(=O)/C=C/c1ccc(OP(=O)(O)O)cc1)C(=O)N1CCC[C@H]1C(=O)N(c1ccccc1)c1ccc(I)cc1", "note": "[18a]", "values": [
      {"measurement": "IC50", "setting": "[1]", "value": 40, "unit": "nM"}
    ]},
    {"smiles": "CC[C@H](C)[C@H](NC(=O)[C@H](CC(C)C)NC(=O)[C@H](CC(=O)O)NC(=O)[C@H](CCC(N)=O)NC(=O)[C@H](Cc1ccccc1)NC(=O)[C@@H]1CCCN1C(=O)[C@H](CCCCN)NC(=O)[C@H](Cc1ccc(OP(=O)(O)O)cc1)NC(C)=O)C(N)=O", "note": "[compound 1, Ac-pTyr-Lys-Pro-Phe-Gln-Asp-Leu-Ile-NH2] (HELM PEPTIDE1{[ac].[O=C([C@H](Cc1ccc(OP(=O)(O)O)cc1)N[*:1])[*:2]].K.P.F.Q.D.L.I.[am]}$$$$V2.0)", "values": [
      {"measurement": "IC50", "setting": "[1]", "value": 2000, "unit": "nM"}
    ]},
    {"smiles": "CC(C)(C)C(=O)OCOP(=O)(OCOC(=O)C(C)(C)C)C(F)(F)c1ccc(/C=C/C(=O)N[C@H](C(=O)N2CCC[C@H]2C(=O)N(c2ccccc2)c2ccc(I)cc2)C(C)(C)C)cc1", "note": "[compound 17]", "values": [
      {"measurement": "concentration giving significant inhibition of pSTAT6", "setting": "[2]", "value": "≥ 1", "unit": "µM"},
      {"measurement": "inhibition of CCL26 mRNA expression at 100 nM", "setting": "[3]", "value": "> 50", "unit": "%"},
      {"measurement": "inhibition of IL-4 stimulated pSTAT6", "setting": "[4]", "value": "relatively weak"}
    ]},
    {"smiles": "C/C(=C\\C(=O)N[C@H](C(=O)N1CCCC1/C=C/CCc1ccccc1)C(C)(C)C)c1ccc(OP(=O)(O)O)cc1", "note": "(stereo partly drawn) [compound 25]", "values": [
      {"measurement": "IC50", "setting": "[1]", "value": 500, "unit": "nM"}
    ]},
    {"smiles": "CC(C)(C)C(=O)OCOP(=O)(OCOC(=O)C(C)(C)C)C(F)(F)c1ccc(/C=C/C(=O)N[C@H](C(=O)N2CCC[C@H]2C(=O)N(c2ccccc2)c2ccccc2)C(C)(C)C)cc1", "note": "[compound 28]", "values": [
      {"measurement": "effect on cell viability at concentrations ≤1 µM", "setting": "[5]", "value": "did not affect viability"},
      {"measurement": "concentration giving complete inhibition of pSTAT6", "setting": "[6]; prodrug 2 h, IL-4 1 h", "value": 500, "unit": "nM"},
      {"measurement": "concentration giving significant inhibition of pSTAT6", "setting": "[6]; prodrug 2 h, IL-4 1 h", "value": 100, "unit": "nM"},
      {"measurement": "inhibition of IL-2 mediated STAT5 phosphorylation", "setting": "[7]", "value": "robust inhibition"}
    ]},
    {"smiles": "CN(C(=O)[C@@H]1CCCN1C(=O)[C@@H](NC(=O)/C=C/c1ccc(C(F)(F)P(=O)(OCOC(=O)C(C)(C)C)OCOC(=O)C(C)(C)C)cc1)C(C)(C)C)c1ccccc1", "note": "[compound 29]", "values": [
      {"measurement": "effect on cell viability at concentrations ≤1 µM", "setting": "[5]", "value": "did not affect viability"},
      {"measurement": "concentration giving nearly complete inhibition of pSTAT6", "setting": "[6]; prodrug 2 h, IL-4 1 h", "value": 100, "unit": "nM"},
      {"measurement": "concentration giving significant inhibition of pSTAT6", "setting": "[6]; prodrug 2 h, IL-4 1 h", "value": 50, "unit": "nM"},
      {"measurement": "inhibition of pAkt at 5 µM", "setting": "[8]", "value": "mild inhibition"},
      {"measurement": "inhibition of IL-2 mediated STAT5 phosphorylation", "setting": "[7]", "value": "robust inhibition"}
    ]},
    {"smiles": "CC(C)(C)C(=O)OCOP(=O)(OCOC(=O)C(C)(C)C)C(F)(F)c1ccc(/C=C/C(=O)N[C@H](C(=O)N2CCC[C@H]2C(=O)Nc2ccccc2)C(C)(C)C)cc1", "note": "[compound 30]", "values": [
      {"measurement": "cell viability (in words)", "setting": "[5]", "value": "the fraction of viable cells paralleled pSTAT6 inhibition"},
      {"measurement": "loss of pSTAT6 inhibition potency relative to 29", "setting": "[6]; IL-4", "value": "approximately 25 fold"},
      {"measurement": "lowest concentration with potent inhibition of pAkt", "setting": "[8]", "value": 100, "unit": "nM"},
      {"measurement": "inhibition of IL-2 mediated STAT5 phosphorylation", "setting": "[7]", "value": "not an inhibitor of pSTAT5"}
    ]},
    {"smiles": "C/C(=C\\C(=O)N[C@H](C(=O)N1CCC[C@H]1C(=O)N(C)c1ccccc1)C(C)(C)C)c1ccc(C(F)(F)P(=O)(OCOC(=O)C(C)(C)C)OCOC(=O)C(C)(C)C)cc1", "note": "[compound 31]", "values": [
      {"measurement": "cell viability (in words)", "setting": "[5]", "value": "nearly identical to that of 29"},
      {"measurement": "pSTAT6 inhibition potency (in words)", "setting": "[6]", "value": "retains potency"},
      {"measurement": "inhibition of CCL26 mRNA expression at 100 nM", "setting": "[3]", "value": "> 50", "unit": "%"},
      {"measurement": "inhibition of pAkt at 5 µM", "setting": "[8]", "value": "mild inhibition"},
      {"measurement": "inhibition of IL-2 mediated STAT5 phosphorylation", "setting": "[7]", "value": "robust inhibition"}
    ]},
    {"smiles": "C/C(=C\\C(=O)N[C@H](C(=O)N1CCC[C@H]1C(=O)N(C)C1CCCCC1)C(C)(C)C)c1ccc(C(F)(F)P(=O)(OCOC(=O)C(C)(C)C)OCOC(=O)C(C)(C)C)cc1", "note": "[compound 32]", "values": [
      {"measurement": "cell viability (in words)", "setting": "[5]", "value": "nearly identical to that of 29"},
      {"measurement": "pSTAT6 inhibition potency (in words)", "setting": "[6]", "value": "high potency"},
      {"measurement": "inhibition of IL-2 mediated STAT5 phosphorylation", "setting": "[7]", "value": "robust inhibition"}
    ]}
  ]
}
